# High-throughput results: PubChem BioAssay, several laboratories
# In the library only some 12% were active in any assay of this set; here they are far more common.
# Arbovirus inh = blocks arbovirus infection. arbovirus infection cell-based antiviral screen. inhibition, % at 10 µM. actives 0.37% (n = 200,000). AID 1251; in the data active = inhibition above about 30%
# Rad51 HR inh = blocks human Rad51 in homologous recombination | Q06609 | hRad51 DNA strand exchange, fluorescence dequenching | inhibition, % at 10 µM | actives 0.085% (n = 200,000) | AID 1385;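 active = inhibition above 40% at the single screening dose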;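 note: 0% = DMSO control wells and 100% = blanks with heterologous ssDNA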
#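 Test system – preformed human Rad51 ssDNA filaments · Reagent – Donor/quencher-labelled 47-bp dsDNA substrate · Incubation – 37 °C 15-min filament assembly, 30-min compound preincubation, 15-min exchange · Signal – FRET fluorescence dequenching, excitation 485 nm, emission 520 nm · Read-out – percent inhibition from fluorescence, normalised to plate control and blank means · Benchmarks – plate control and blank wells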
# PKD1 inh = PKD1 (human) kinase inhibition | Q15139 | inhibition, % (concentration not given with the values) | actives 0.056% (n = 200,000) | AID 797 | PKD1 kinase fluorescence polarization assay
# Target sequence (Q15139 whole entry, looked up): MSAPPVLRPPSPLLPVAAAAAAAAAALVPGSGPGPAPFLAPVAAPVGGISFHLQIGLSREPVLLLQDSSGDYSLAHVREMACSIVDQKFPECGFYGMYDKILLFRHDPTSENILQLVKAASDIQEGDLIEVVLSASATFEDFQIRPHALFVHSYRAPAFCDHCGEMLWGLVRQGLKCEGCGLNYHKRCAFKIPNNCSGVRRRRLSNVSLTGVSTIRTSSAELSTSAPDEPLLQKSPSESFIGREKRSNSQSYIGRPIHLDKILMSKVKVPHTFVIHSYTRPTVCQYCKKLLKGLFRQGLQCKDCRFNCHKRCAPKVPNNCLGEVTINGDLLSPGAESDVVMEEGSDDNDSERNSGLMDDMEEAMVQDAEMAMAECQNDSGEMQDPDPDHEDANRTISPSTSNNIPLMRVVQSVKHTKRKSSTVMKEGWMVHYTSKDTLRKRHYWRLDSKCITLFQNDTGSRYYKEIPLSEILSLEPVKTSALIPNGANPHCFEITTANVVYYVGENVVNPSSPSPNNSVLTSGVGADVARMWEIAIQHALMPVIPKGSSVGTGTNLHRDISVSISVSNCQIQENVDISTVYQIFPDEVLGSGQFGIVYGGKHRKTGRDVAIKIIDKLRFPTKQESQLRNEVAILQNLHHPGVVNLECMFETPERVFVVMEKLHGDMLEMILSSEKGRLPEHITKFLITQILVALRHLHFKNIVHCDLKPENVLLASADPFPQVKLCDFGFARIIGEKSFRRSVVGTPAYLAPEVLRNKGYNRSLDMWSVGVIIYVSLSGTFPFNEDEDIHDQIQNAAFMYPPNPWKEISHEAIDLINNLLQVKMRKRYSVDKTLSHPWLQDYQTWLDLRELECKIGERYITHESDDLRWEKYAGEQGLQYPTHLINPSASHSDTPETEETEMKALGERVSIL
# CHOP inhibitor = CHOP inhibition in unfolded protein response | CHO-K1 CHOP-promoter luciferase, tunicamycin-induced, 15-18 h | inhibition, % at 10 µM | actives 3.8% (n = 220,000) | AID 2732;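 active = compounds that reduced the stress-induced luciferase reporter signal by more than about 70% of percent inhibition, limit read from the data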;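 note: 0% = tunicamycin plus vehicle and 100% = wells without tunicamycin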
# Wee1 stabilizer = inhibitors of human Wee1 degradation; actives 1.2% (n = 220,000); HeLa Luc-Wee1K328M stability, luciferase luminescence; 100% = proteasome inhibitor MG132 effect; P30291; reporter increase, % at 5 µM;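 active = activation above the mean of all tested compounds plus 3 SD, set per screening run, cut at about 8.8% in these data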;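 note: cells exposed to compound for 20 h before luminescence read; 0% = DMSO alone and 100% = MG132 at 30 µM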
# L major viab = Leishmania major promastigote growth inhibition; Leishmania major promastigotes, resazurin fluorescence viability; inhibition, % at 10 µM; actives 9% (n = 200,000); AID 1063;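 note: promastigotes grown with compound for 44 hours at 28 °C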
# * marks the source's active call; other numbers are inactive results; x = not tested or not shown. Cut-off read from the data, not from the text of the source, unless noted: active = inhibition above about 50%; inactive = the rest.
SMILES,Arbovirus inh,Rad51 HR inh,PKD1 inh,CHOP inhibitor,Wee1 stabilizer,L major viab
CCCCc1cc(=O)oc2cc(O)ccc12,10,-3,-2,15,-3,-3
NC1(C(=O)O)CCc2cc(C(=O)O)ccc21 (configuration not stated),x,x,x,-7,x,x
CC(=O)Nc1cc(C)nn1-c1nc2ccccc2s1,9,-2,-12,16,-1,-3
O=[N+]([O-])c1cc(C(F)(F)F)ccc1NCCCCNS(=O)(=O)c1ccc2ccccc2c1,-7,7,10,83*,-2,-4
COCCN(C(=S)Nc1ccc(C)cc1)C(C)c1cccnc1 (configuration not stated),4,11,4,2,3,80*
CCOC(=O)c1sc(N)c(C(=O)OCC)c1COC(=O)C1CC(=O)N(Cc2ccco2)C1 (configuration not stated),-30,-7,-2,-47,-1,1
Cc1cc(NCc2ccccc2)nc(-c2ccccc2O)n1,-7,3,-4,79*,2,25
O=C(Nc1cc2c3c(c1)C1CCCC1CN3CC1CCCC21)c1ccccc1 (configuration not stated),4,3,1,57,-4,97*
COc1ccc(C(=O)Nc2ccccc2C(=O)N2CCCCC2C)cc1 (configuration not stated),-1,-32,-5,6,-1,9
CC(C)OCCCNC(=O)CNC(=O)c1ccc(Cl)c(Cl)c1,1,-14,-6,4,0,-2
FC(F)(F)c1ccc(Oc2ccc3cc(Br)ccc3c2)nc1,0,1,0,45,7,-4
S=c1[nH]c2ccccc2o1,17,-23,0,2,-1,-3
COc1ccc(OCC(=O)Nc2c3c(nn2C(C)(C)C)CSC3)cc1,0,0,-8,31,4,-3
CCC(C)NCCOCCOc1ccc(Cl)c2ccccc12 (configuration not stated),-29,-7,-6,23,-3,100*
Cn1c(Cc2cccc3ccccc23)nnc1SCC(=O)N1CCN(c2ccccc2)CC1,-32,3,-21,34,1,58*
O=C(COC(=O)C1CCN(S(=O)(=O)c2cccs2)CC1)Nc1ccc(F)cc1F,x,9,x,-8,2,x
COc1ccccc1C(=O)Nc1nnc(-c2ccc3c(c2)CCCC3)o1,-16,-2,-11,80*,0,-2
O=C(CN(Cc1cccs1)C(=O)CCC(=O)Nc1ccccn1)NCc1ccccc1,-2,4,-4,3,-1,-2
S=C(Sc1ccc(Cl)cc1)Sc1ccc(Cl)cc1,x,-18,x,106*,2,x
COc1cc(OC)cc(C(=O)N[C@H](C(=O)Nc2nc3ccc(S(C)(=O)=O)cc3s2)C(C)C)c1,7,-2,-3,20,-2,1
Cc1cccc(NC(=O)C(CC(C)C)NC(=O)C2CCC(C)CC2)n1 (configuration not stated),-1,-1,-13,10,-2,24
O=C(O)CCC(=O)Nc1ccccc1C(=O)NCc1ccccc1,1,2,2,8,1,51*
C=C(C)COc1ccc(-c2ncncc2Oc2ccc(OC)cc2)c(O)c1,11,-3,11,34,0,66*
Cc1ccc(Oc2c(CO)c(-c3ccccc3)nn2C)cc1,-17,2,1,10,-1,3
CCOc1c(N2CCOCC2)c(=O)c1=O,x,-22,x,-12,0,x
SMILES,Arbovirus inh,Rad51 HR inh,PKD1 inh,CHOP inhibitor,Wee1 stabilizer,L major viab
CN(c1ccccc1)c1nc(N2CCCC2)nc(-n2ccnc2)n1,-14,-1,1,-15,0,95*
C[C@H]1CC[C@@]2(O[C@H](CCO)C[C@@H](O)[C@@H]2O)O1,2,2,-5,19,9.4*,-1
CCS(=O)(=O)N1CCN(CC(=O)NC2CCCCC2)CC1,1,-18,-6,-10,0,-4
COCCN(C(=O)Cc1cccs1)C(C(=O)NCc1ccc(OC)cc1)c1ccc(C(C)C)cc1 (configuration not stated),-21,0,-6,94*,-1,28
C/C(CC(=O)NCc1ccccc1)=N\NC(N)=S,3,7,11,-6,-2,-5
O=C(CCSc1ccccc1)Nc1ccc(OCc2ccccc2)cc1,-1,7,9,75*,-1,-4
CN(c1ccccc1)c1nc(N)c([N+](=O)[O-])c(N2CCCCC2)n1,x,-4,x,-3,-2,x
C/C(=N/OCc1ccc(Br)cc1)c1ccccn1,2,3,6,46,-1,-5
O=C1C(Cc2cccc([N+](=O)[O-])c2)SC(=Nc2ccccc2)N1c1ccccc1 (configuration not stated),28,3,2,28,-2,45
C=CCc1c(NCCO)nc(C)[nH]c1=O,4,18,-1,10,2,-5
Cc1ccc(S(=O)(=O)N(CC(=O)N2CCN(c3ccc(F)cc3)CC2)C2CCCCC2)cc1,-18,-2,-3,28,-1,59*
CC(C)c1ccc(-n2cccc2/C=C2/C(=N)N3C=CSC3=NC2=O)cc1,-12,-9,4,27,-4,98*
O=C(Nc1nc2cc3c(cc2s1)OCCO3)c1ccncc1,-3,-11,-7,1,-1,95*
CN(C)CC/C=C1/c2ccccc2COc2ccccc21,-14,3,x,15,0,x
COC(=O)c1sccc1NC(=O)c1ccc(Br)o1,2,7,-7,88*,4,-3
Cc1ccc(NS(=O)(=O)c2cc(C(=O)Nc3cccc(N(C)S(C)(=O)=O)c3)ccc2C)c(C)c1,-10,5,2,-3,0,69*
Cc1ccc2c(CC(=O)Nc3cccc(S(=O)(=O)N4CCOCC4)c3)coc2c1,21,-3,2,-14,1,5
CN(C)CCOCCOc1ccc(Cl)cc1C(C)(C)C,-27,x,3,1,0,98*
COc1ccc(C(=O)CSc2nnc(-c3ccc(C)cc3)o2)cc1,-7,-1,-2,4,0,-6
CCc1cccc(N(C)C(N)=Nc2cccc3ccccc23)c1,x,-11,x,23,x,x
COc1cccc(C(=O)Nc2ccc(Cl)c(C(F)(F)F)c2)c1,-23,6,-4,71*,-1,14
Cc1cc(=O)oc2c(C(=O)/C=C\c3cccs3)c(O)ccc12,-9,x,9,18,2,34
COC(=O)c1cc2cc(Cl)ccc2nc1SC,x,6,x,11,3,x
O=C(O)CCC(=O)NNC(=O)c1ccc(Br)cc1,-4,19,-5,-3,2,-4
